Results on three compounds are retold here after ChEMBL document CHEMBL4823260, “From High-Throughput Screening to Target Validation: Benzo[d]isothiazoles as Potent and Selective Agonists of Human Transient Receptor Potential Cation Channel Subfamily M Member 5 Possessing In Vivo Gastrointestinal Prokinetic Activity in Rodents” (J Med Chem, 2021).

Structures are written as SMILES.

Data set [1] addresses Transient receptor potential cation channel subfamily M member 8 (Homo sapiens, UniProt Q7Z2W7). Nature of the data set: Agonist activity at human TRPM8 expressed in HEK cells assessed as increase in menthol-induced intracellular calcium level measured after 1 hr by FLIPR assay. The class given is cell-based. The method in brief:
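HEK cells with stable hTRPM8, 20,000/well on poly-D-lysine plates 24 h ahead. Loaded with calcium-6 dye and 2.5 mM probenecid, 1 h at 37 °C then 1 h at rt. First-addition calcium rise scaled to (−)menthol 100 μM final (100% control); pEC50 derived from the concentration–response. Final DMSO 0.5%; assay at rt.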

Data set [2] concerns the target T1, Transient receptor potential cation channel subfamily M member 5 (Mus musculus, UniProt Q9JJH7).
T1 sequence (Q9JJH7 whole entry): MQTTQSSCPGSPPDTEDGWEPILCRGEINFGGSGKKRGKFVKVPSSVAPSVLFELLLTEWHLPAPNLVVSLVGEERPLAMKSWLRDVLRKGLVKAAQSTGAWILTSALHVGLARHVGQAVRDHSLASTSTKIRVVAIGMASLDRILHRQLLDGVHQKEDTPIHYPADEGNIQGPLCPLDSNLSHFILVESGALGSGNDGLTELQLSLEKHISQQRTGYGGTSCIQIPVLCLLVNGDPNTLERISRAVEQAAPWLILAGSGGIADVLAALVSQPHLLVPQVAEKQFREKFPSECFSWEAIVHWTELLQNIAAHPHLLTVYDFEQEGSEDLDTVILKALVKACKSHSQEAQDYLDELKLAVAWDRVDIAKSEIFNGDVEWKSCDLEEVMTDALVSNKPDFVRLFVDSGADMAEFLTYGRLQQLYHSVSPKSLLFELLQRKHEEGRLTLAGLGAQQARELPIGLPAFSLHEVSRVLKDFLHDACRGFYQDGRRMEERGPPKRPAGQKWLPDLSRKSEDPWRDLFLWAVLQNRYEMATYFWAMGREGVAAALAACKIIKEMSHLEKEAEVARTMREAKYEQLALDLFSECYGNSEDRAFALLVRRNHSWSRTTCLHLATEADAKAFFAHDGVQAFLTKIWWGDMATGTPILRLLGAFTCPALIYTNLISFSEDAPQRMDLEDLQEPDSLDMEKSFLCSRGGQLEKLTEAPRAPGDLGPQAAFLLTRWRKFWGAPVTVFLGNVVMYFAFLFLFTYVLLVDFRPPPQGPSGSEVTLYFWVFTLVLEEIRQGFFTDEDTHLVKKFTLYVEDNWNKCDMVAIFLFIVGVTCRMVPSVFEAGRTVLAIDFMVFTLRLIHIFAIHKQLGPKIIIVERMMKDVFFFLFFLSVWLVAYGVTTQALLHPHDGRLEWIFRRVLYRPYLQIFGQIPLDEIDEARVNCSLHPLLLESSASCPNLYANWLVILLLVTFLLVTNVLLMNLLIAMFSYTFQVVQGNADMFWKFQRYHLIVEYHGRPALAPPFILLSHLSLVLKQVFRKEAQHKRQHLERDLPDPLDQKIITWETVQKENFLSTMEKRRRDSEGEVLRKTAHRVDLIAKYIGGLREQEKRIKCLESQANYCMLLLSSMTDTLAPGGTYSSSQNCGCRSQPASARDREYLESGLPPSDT
Kind of data set: Agonist activity at mouse TRPM5 expressed in CHO-K1 cells maintained at 80 mV final holding potential by syncroPatch assay. The class given is cell-based. The method in brief: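 SyncroPatch 384 whole-cell recording at rt on CHO-K1 cells stably expressing human or mouse TRPM5. Intracellular solution had 2 mM Na-ATP and 5 μM free Ca2+. Cumulative doses 0.03–31.6 μM in 0.5% DMSO, 150 s each after 180 s vehicle. Current measured at the end of the +80 mV step, normalized to vehicle; pEC50 is the mean of ≥2 independent experiments.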
(In general: Patch clamp records ionic current or voltage across a cell membrane.)

A short description of data set [3]: Protein binding in rat plasma assessed as unbound fraction measured after 5 hrs by equilibrium dialysis based HPLC/UPLC-MS/MS analysis. The class given is ADME, cell-free. For orientation: In equilibrium dialysis free small molecules cross a membrane that holds back macromolecules.
Data set [4] in a line: Protein binding in mouse plasma assessed as unbound fraction measured after 5 hrs by equilibrium dialysis based HPLC/UPLC-MS/MS analysis. In kind it is ADME, cell-free.
A short description of data set [5]: Clast in CD-1 mouse at 1 mg/kg, iv measured up to 24 hrs. Conditions: in vivo, read-out: Clast. The class given is ADME, organism-based.
Data set [6] can be described thus: AUClast in CD-1 mouse at 10 mg/kg, po measured up to 24 hrs. In kind it is ADME, organism-based. Also on record: route oral, dose 10 mg/kg, time <=24. Conditions: in vivo.
The nature of data set [7]: Drug concentration in C57BL6 mouse plasma at 1 mg/kg, po administered as single dose measured after 6 to 48 hrs by LC-MS/MS analysis. In kind it is ADME, organism-based. The conditions noted are these: in vivo, time 6-48 hrs. The method in brief: (§1)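 Single oral dose of 1, 3 or 100 mg/kg in mouse. Plasma (ng/mL) and colon and ileum (ng/g) exposure sampled at 6, 24 and 48 h, and at 72 h for the top dose; mean values reported.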

Data set [8] in a line: Drug concentration in C57BL6 mouse plasma at 3 mg/kg, po administered as single dose measured after 6 to 48 hrs by LC-MS/MS analysis. The class given is ADME, organism-based. Conditions: in vivo, time 6-48 hrs. The method in brief: as §1
Data set [9] can be described thus: Drug concentration in C57BL6 mouse plasma at 100 mg/kg, po administered as single dose measured after 24 to 72 hrs by LC-MS/MS analysis. In kind it is ADME, organism-based. The conditions noted are these: in vivo, time 24-72 hrs. Summed up:
as §1

In data set [10] the test system is Mus musculus. Kind of data set: Gastroprokinetic activity in CD-1 mouse assessed as stimulation of gastrointestinal motility by measuring fecal number at 1 mg/kg, po measured after 2 hrs (reference value: 5.3 +/-0.7). In kind it is functional.
Data set [11] relates to Mus musculus. Kind of data set: Gastroprokinetic activity in CD-1 mouse assessed as stimulation of gastrointestinal motility by measuring fecal number at 10 mg/kg, po measured after 1 hrs (reference value: 3 +/-0.8). In kind it is functional.
Data set [12] has as its system Mus musculus. Kind of data set: Gastroprokinetic activity in CD-1 mouse assessed as stimulation of gastrointestinal motility by measuring fecal number at 10 mg/kg, po measured after 6 hrs (reference value: 20.1 +/-1.4). The class given is functional.
Data set [13] relates to Mus musculus. Nature of the data set: Gastroprokinetic activity in CD-1 mouse assessed as stimulation of gastrointestinal motility by measuring fecal number at 100 mg/kg, po measured after 1 hrs (reference value: 3 +/-0.8). In kind it is functional.
The subject of data set [14] is Mus musculus. Kind of data set: Gastroprokinetic activity in CD-1 mouse assessed as stimulation of gastrointestinal motility by measuring fecal number at 100 mg/kg, po measured after 2 hrs (reference value: 5.3 +/-0.7). In kind it is functional.
For data set [15], the system named is Mus musculus. Nature of the data set: Gastroprokinetic activity in CD-1 mouse assessed as stimulation of gastrointestinal motility by measuring fecal number at 100 mg/kg, po measured after 3 hrs (reference value: 9.1 +/-1.1). The class given is functional.
Data set [16] has as its system Mus musculus. Kind of data set: Gastroprokinetic activity in CD-1 mouse assessed as stimulation of gastrointestinal motility by measuring total fecal weight at 10 mg/kg, po measured after 2 hrs (reference value: 0.13 +/-0.02 g). In kind it is functional.
For data set [17], the system named is Mus musculus. Nature of the data set: Gastroprokinetic activity in CD-1 mouse assessed as stimulation of gastrointestinal motility by measuring total fecal weight at 100 mg/kg, po measured after 2 hrs (reference value: 0.13 +/-0.02 g). In kind it is functional.
The test system of data set [18] is Mus musculus. Kind of data set: Gastroprokinetic activity in CD-1 mouse assessed as stimulation of gastrointestinal motility by measuring total fecal weight at 10 mg/kg, po measured after 3 hrs (reference value: 0.21 +/-0.03 g).

Chain of Transient receptor potential cation channel subfamily M member 8 (Q7Z2W7 whole entry): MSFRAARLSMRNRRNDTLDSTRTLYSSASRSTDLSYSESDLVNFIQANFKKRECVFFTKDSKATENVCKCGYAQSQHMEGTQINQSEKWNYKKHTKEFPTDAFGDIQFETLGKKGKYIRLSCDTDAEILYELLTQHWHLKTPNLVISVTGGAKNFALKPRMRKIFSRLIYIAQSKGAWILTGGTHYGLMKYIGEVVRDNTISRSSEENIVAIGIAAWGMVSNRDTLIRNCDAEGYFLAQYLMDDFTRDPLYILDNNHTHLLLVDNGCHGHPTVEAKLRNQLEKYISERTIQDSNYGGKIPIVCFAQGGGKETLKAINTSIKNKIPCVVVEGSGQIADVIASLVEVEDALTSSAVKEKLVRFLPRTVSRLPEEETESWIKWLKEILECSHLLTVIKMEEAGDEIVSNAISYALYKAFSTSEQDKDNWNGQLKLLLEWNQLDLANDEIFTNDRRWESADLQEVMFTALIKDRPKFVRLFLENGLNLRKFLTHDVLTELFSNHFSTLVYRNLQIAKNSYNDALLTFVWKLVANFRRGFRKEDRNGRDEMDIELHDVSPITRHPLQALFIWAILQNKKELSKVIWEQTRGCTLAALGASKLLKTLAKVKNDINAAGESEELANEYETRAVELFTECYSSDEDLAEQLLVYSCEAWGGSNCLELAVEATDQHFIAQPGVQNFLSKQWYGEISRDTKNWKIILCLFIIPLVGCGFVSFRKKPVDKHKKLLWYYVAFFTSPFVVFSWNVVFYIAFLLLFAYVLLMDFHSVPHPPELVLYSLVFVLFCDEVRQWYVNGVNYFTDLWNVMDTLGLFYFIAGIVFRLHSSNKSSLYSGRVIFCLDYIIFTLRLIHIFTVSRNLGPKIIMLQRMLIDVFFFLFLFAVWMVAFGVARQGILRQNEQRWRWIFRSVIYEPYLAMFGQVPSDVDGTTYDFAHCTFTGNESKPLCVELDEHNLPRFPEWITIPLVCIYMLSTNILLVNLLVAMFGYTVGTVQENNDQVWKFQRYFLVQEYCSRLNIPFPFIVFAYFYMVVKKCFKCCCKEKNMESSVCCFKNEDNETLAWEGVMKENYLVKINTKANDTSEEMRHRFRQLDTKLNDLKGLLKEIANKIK

For orientation: EC50 means the concentration at which the effect is half-maximal. The term fraction unbound denotes the share of the substance not bound to proteins or other matrix. For `Clc1cnc(CNc2ccc3sncc3c2)s1`, the EC50 in data set [1] is > 15800 nM; in [2] it was 85.1 nM. Further, in data set [3], the fraction unbound at 5 h was < 0.01.

As usually defined, the AUC(0-t) is the area under the concentration-time curve up to a stated or last time point. Higher therefore signals high exposure. For `Clc1cnc(CNc2ccc3cnsc3c2)s1`, the EC50 is > 15800 nM in data set [1] and 43.7 nM in data set [2]. In addition, in [4], the fraction unbound at 5 h was < 0.01. Besides, in data set [5], the concentration at 24 h turned out to be 2.99 ng/mL. Besides, in data set [6], the AUC(0-t) at 24 h was 94.3 ng·h/mL.

On to `Clc1cnc(CNc2cc3sncc3cc2Cl)s1`, for which the half-maximal effective concentration (EC50) in [1] was > 15800 nM; in [2], 15.8 nM. Also, the unbound share (fraction unbound) at 5 h in data set [4] was < 0.01. Further, the Cp in data set [7], in data set [8] and in data set [9] was < 20 ng/mL throughout. Besides, the Activity in the data set on Mus musculus [10] was determined as 7.5; in the data set with Mus musculus [11], 3.4; in the data set with Mus musculus [12], 18.5; in the data set with Mus musculus [13] it was 4; in the data set with Mus musculus [14], 10.2; in the data set on Mus musculus [15], 13. Further, the Activity in the data set on Mus musculus [16] was found to be 0.18 g; in the data set on Mus musculus [17], 0.31 g; in the data set on Mus musculus [18], 0.23 g.
